Laboratory results as given in ChEMBL document CHEMBL1138022, “Structurally simplified macrolactone analogues of halichondrin B” (Bioorg Med Chem Lett, 2004).

How the values were obtained:
[1] = test system: U-937; assay: In vitro inhibitory concentration required to inhibit the growth of U937 cells was determined by mitotic block reversibility assay; assay type: functional; conditions: Homo sapiens
Summary of the method: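 Reversibility assay in human histiocytic lymphoma U937 cells. After drug washout, flow cytometry scored whether a complete mitotic block was still maintained 10 h later.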

[2] = test system: P388; assay: Fold resistance calculated as the inhibition concentration ratio between retrovirally transformed P388/VMDRC.04 and parental P388 cells; assay type: functional
Summary of the method: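 P-glycoprotein-mediated efflux assessed in murine P388/VMDRC.04, a retrovirally transformed multidrug-resistant subline of P388/S leukemia cells, alongside parental P388 cells. Growth inhibition IC50 was measured in each line. Fold resistance is the IC50 ratio of P388/VMDRC.04 to parental P388.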

[3] = test system: DLD-1; assay: In vitro inhibitory concentration required to inhibit the growth of DLD-1 cells under continuous exposure conditions for 3-4 days; assay type: functional, cell-based; conditions: Homo sapiens
Summary of the method: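 Human colon cancer DLD-1 cells were exposed to compound continuously for 3–4 days and growth inhibition was measured. IC50 is given ± SEM, with n the number of experiments.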

Structure (SMILES) | IC99 [1] [µM] | FR [2] | IC50 [3] [nM]
C=C1C[C@@H]2CC[C@@]34C[C@@H]5O[C@@H]6C(O[C@H]7CC[C@H](CC(=O)O[C@@H]8[C@@H](OC)[C@H](C[C@@H](O)CO)O[C@H]8C[C@H]8O[C@@H](CC[C@@H]1O2)C[C@@H](C)C8=C)O[C@@H]7[C@@H]6O3)[C@H]5O4 | 0.03 | 8.8 | 1.4
C=C1C[C@@H]2CC[C@@]34C[C@@H]5O[C@@H]6C(O[C@H]7CC[C@H](CC(=O)O[C@@H]8[C@@H](OC)[C@@H](O)[C@H](CC(O)CO)O[C@H]8C[C@H]8O[C@@H](CC[C@@H]1O2)C[C@@H](C)C8=C)O[C@@H]7[C@@H]6O3)[C@H]5O4 (some centres undefined) | 0.053 | 23 | 19
C=C1C[C@@H]2CC[C@@]34C[C@@H]5O[C@@H]6C(O[C@H]7CC[C@H](CC(=O)O[C@@H]8[C@@H](OC)[C@H](CCC(=O)C(F)(F)F)O[C@H]8C[C@H]8O[C@@H](CC[C@@H]1O2)C[C@@H](C)C8=C)O[C@@H]7[C@@H]6O3)[C@H]5O4 | 0.03 | 4.5 | 0.67
C=C1C[C@@H]2CC[C@@]34C[C@@H]5O[C@@H]6C(O[C@H]7CC[C@H](CC(=O)O[C@H]8[C@@H](OC)[C@H](CC(O)CO)O[C@H]8C[C@H]8O[C@@H](CC[C@@H]1O2)C[C@@H](C)C8=C)O[C@@H]7[C@@H]6O3)[C@H]5O4 (some centres undefined) |  |  | > 1000
C=C1C[C@@H]2CC[C@@]34C[C@@H]5O[C@@H]6C(O[C@H]7CC[C@H](CC(=O)O[C@@H]8[C@@H](C)[C@@H]9O[C@H](CO)[C@@H](O)C[C@@H]9O[C@H]8C[C@H]8O[C@@H](CC[C@@H]1O2)C[C@@H](C)C8=C)O[C@@H]7[C@@H]6O3)[C@H]5O4 | 0.22 | 12 | 3.4
C=C1C[C@@H]2CC[C@@]34C[C@@H]5O[C@@H]6C(O[C@H]7CC[C@H](CC(=O)O[C@@H]8[C@@H](OC)[C@@H]9OC(C)(C)OC[C@@H]9O[C@H]8C[C@H]8O[C@@H](CC[C@@H]1O2)C[C@@H](C)C8=C)O[C@@H]7[C@@H]6O3)[C@H]5O4 | > 1 | 1.7 | 11
C=C1C[C@@H]2CC[C@@]34C[C@@H]5O[C@@H]6C(O[C@H]7CC[C@H](CC(=O)O[C@@H]8[C@@H](OC)[C@H](O)[C@H](CO)O[C@H]8C[C@H]8O[C@@H](CC[C@@H]1O2)C[C@@H](C)C8=C)O[C@@H]7[C@@H]6O3)[C@H]5O4 | 0.3 | 8.5 | 2.6
C=C1C2C[C@@H]3O[C@@H](C[C@H](O)CO)[C@H](OC)[C@H]3OC(=O)C[C@H]3CC[C@@H]4OC5[C@H]6O[C@H]7C[C@](CC[C@H]8CC(=C)[C@H](CC[C@@H](C[C@H]1C)O2)O8)(OC6[C@H]4O3)O[C@H]57 | 0.1 | 8.2 | 6.4
C=C1C[C@@H]2CC[C@@]34C[C@@H]5O[C@@H]6C(O[C@H]7CC[C@H](CC(=O)O[C@@H]8[C@@H](OC)[C@H](O)[C@H](CCOC)O[C@H]8C[C@H]8O[C@@H](CC[C@@H]1O2)C[C@@H](C)C8=C)O[C@@H]7[C@@H]6O3)[C@H]5O4 | > 1 | 1.6 | 1.8
C=C1C[C@@H]2CC[C@@]34C[C@@H]5O[C@@H]6C(O[C@H]7CC[C@H](CC(=O)O[C@H]8C(CC9OC(CCC1O2)C[C@@H](C)C9=C)O[C@H]1C[C@H]2O[C@@]9(C[C@@H]%10O[C@]%11(C[C@H](C)[C@@H]%12O[C@H]([C@@H](O)C[C@@H](O)CO)C[C@@H]%12O%11)C[C@H](C)[C@@H]%10O9)C[C@H]2O[C@H]1[C@@H]8C)O[C@@H]7[C@@H]6O3)[C@H]5O4 (some centres undefined) | 0.025 | 2.8 | 0.74
C=C1C[C@@H]2CC[C@@]34C[C@@H]5O[C@@H]6C(O[C@H]7CC[C@H](CC(=O)O[C@@H]8[C@@H](OC)[C@@H](O)[C@H](CO)O[C@H]8C[C@H]8O[C@@H](CC[C@@H]1O2)C[C@@H](C)C8=C)O[C@@H]7[C@@H]6O3)[C@H]5O4 | 0.065 | 13 | 2
C=C1C[C@@H]2CC[C@@]34C[C@@H]5O[C@@H]6C(O[C@H]7CC[C@H](CC(=O)O[C@@H]8[C@@H](OC)[C@H](CO)O[C@@H]8C[C@H]8O[C@@H](CC[C@@H]1O2)C[C@@H](C)C8=C)O[C@@H]7[C@@H]6O3)[C@H]5O4 |  |  | > 1000
C=C1C[C@@H]2CC[C@@]34C[C@@H]5O[C@@H]6C(O[C@H]7CC[C@H](CC(=O)O[C@@H]8[C@@H](OC)[C@@H](O)[C@H](CCO)O[C@H]8C[C@H]8O[C@@H](CC[C@@H]1O2)C[C@@H](C)C8=C)O[C@@H]7[C@@H]6O3)[C@H]5O4 | 0.1 | 12 | 1.8
C=C1C[C@@H]2CC[C@@]34C[C@@H]5O[C@@H]6C(O[C@H]7CC[C@H](CC(=O)O[C@@H]8[C@@H](OC)[C@H](O)[C@H](CCO)O[C@H]8C[C@H]8O[C@@H](CC[C@@H]1O2)C[C@@H](C)C8=C)O[C@@H]7[C@@H]6O3)[C@H]5O4 | 0.3 | 10 | 1.8
C=C1C[C@@H]2CC[C@@]34C[C@@H]5O[C@@H]6C(O[C@H]7CC[C@H](CC(=O)O[C@@H]8[C@@H](OCC)[C@@H](O)[C@H](CC(O)CO)O[C@H]8C[C@H]8O[C@@H](CC[C@@H]1O2)C[C@@H](C)C8=C)O[C@@H]7[C@@H]6O3)[C@H]5O4 (some centres undefined) |  |  | 490
C=C1C[C@@H]2CC[C@@]34C[C@@H]5O[C@@H]6C(O[C@H]7CC[C@H](CC(=O)O[C@@H]8[C@@H](C)[C@H](O)[C@H](CCO)O[C@H]8C[C@H]8O[C@@H](CC[C@@H]1O2)C[C@@H](C)C8=C)O[C@@H]7[C@@H]6O3)[C@H]5O4 | 0.17 | 5.6 | 2.5
C=C1C[C@@H]2CC[C@@]34C[C@@H]5O[C@@H]6C(O[C@H]7CC[C@H](CC(=O)O[C@@H]8[C@H](OC)[C@H](CC(O)CO)O[C@H]8C[C@H]8O[C@@H](CC[C@@H]1O2)C[C@@H](C)C8=C)O[C@@H]7[C@@H]6O3)[C@H]5O4 (some centres undefined) |  |  | 220
C=C1C[C@@H]2CC[C@@]34C[C@@H]5O[C@@H]6C(O[C@H]7CC[C@H](CC(=O)O[C@@H]8[C@@H](OC)[C@H](CCO)O[C@H]8C[C@H]8O[C@@H](CC[C@@H]1O2)C[C@@H](C)C8=C)O[C@@H]7[C@@H]6O3)[C@H]5O4 | 0.1 | 2.8 | 0.97
C=C1C[C@@H]2CC[C@@]34C[C@@H]5O[C@@H]6C(O[C@H]7CC[C@H](CC(=O)O[C@@H]8[C@@H](OC)[C@@H](O)CO[C@H]8C[C@H]8O[C@@H](CC[C@@H]1O2)C[C@@H](C)C8=C)O[C@@H]7[C@@H]6O3)[C@H]5O4 |  |  | > 1000
C=C1C[C@@H]2CC[C@@]34C[C@@H]5O[C@@H]6C(O[C@H]7CC[C@H](CC(=O)O[C@@H]8[C@@H](OC)[C@@H](O)[C@@H](CC(O)CO)O[C@H]8C[C@H]8O[C@@H](CC[C@@H]1O2)C[C@@H](C)C8=C)O[C@@H]7[C@@H]6O3)[C@H]5O4 (some centres undefined) | 0.065 | 20 | 12
C=C1C[C@@H]2CC[C@@]34C[C@@H]5O[C@@H]6C(O[C@H]7CC[C@H](CC(=O)O[C@@H]8[C@@H](OC)[C@H](CO)O[C@H]8C[C@H]8O[C@@H](CC[C@@H]1O2)C[C@@H](C)C8=C)O[C@@H]7[C@@H]6O3)[C@H]5O4 | 0.1 | 2.8 | 1
C=C1C[C@@H]2CC[C@@]34C[C@@H]5O[C@@H]6C(O[C@H]7CC[C@H](CC(=O)O[C@@H]8[C@@H](OC)[C@H](C[C@@H](O)CC(O)CO)O[C@H]8C[C@H]8O[C@@H](CC[C@@H]1O2)C[C@@H](C)C8=C)O[C@@H]7[C@@H]6O3)[C@H]5O4 (some centres undefined) | 0.03 | 15 | 1.9
C=C1C[C@@H]2CC[C@@]34C[C@@H]5O[C@@H]6C(O[C@H]7CC[C@H](CC(=O)O[C@@H]8[C@@H](OC)[C@H](OC)[C@H](CCO)O[C@H]8C[C@H]8O[C@@H](CC[C@@H]1O2)C[C@@H](C)C8=C)O[C@@H]7[C@@H]6O3)[C@H]5O4 | > 1 | 2.6 | 2.1
